ChEMBL document CHEMBL4130356, “Design, synthesis and 2D QSAR study of novel pyridine and quinolone hydrazone derivatives as potential antimicrobial and antitubercular agents” (Eur J Med Chem, 2017)
In brackets after ≈: the same amount, converted by molar mass. Activity calls are given as the source filed them. The rule behind the calls is not given here.

Columns and labels:
Aspergillus fumigatus [1] = assay: Antimicrobial activity against Aspergillus fumigatus RCMB 02568 after 48 hrs by serial dilution method; assay type: functional; conditions: RCMB 02568, 48 h
Summary of the method: (§1)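 Serial twofold dilution in microtiter plates starting from a 100 mmol stock in DMSO; final concentrations 125 down to 0.12 […]. Incubated at 28°C and read on a microplate reader after 48 h. Amphotericin B was the reference. Run in triplicate, with the average taken. MIC was the lowest concentration inhibiting growth.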

Aspergillus fumigatus [2] = assay: Antimicrobial activity against Aspergillus fumigatus RCMB 02568 assessed as diameter of zone inhibition at 100 ug/ml after 48 hrs by agar well diffusion assay; assay type: functional; conditions: for zone of inhibition at 100 µg/mL: RCMB 02568, 48 h, read-out: DIZ
Summary of the method: (§2)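 Agar well diffusion on malt agar plates seeded with the fungus, using 1 cm wells. Plates were held at 4°C for 1 h for diffusion, then incubated at 28°C. Inhibition zone diameters were measured at 48 h. Amphotericin B was the positive control. Run in triplicate, with the mean zone reported.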

Candida albicans [3] = assay: Antimicrobial activity against Candida albicans RCMB 05036 assessed as diameter of zone inhibition at 100 ug/ml after 48 hrs by agar well diffusion assay; assay type: functional; conditions: for zone of inhibition at 100 µg/mL: RCMB 05036, 48 h, read-out: DIZ; summary of the method: as §2
Streptococcus pneumoniae [4] = assay: Antimicrobial activity against Streptococcus pneumoniae RCMB 010010 assessed as diameter of zone inhibition at 100 ug/ml after 24 hrs by agar well diffusion assay; assay type: functional; conditions: for zone of inhibition at 100 µg/mL: RCMB 010010, 24 h, read-out: DIZ
Summary of the method: (§3)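 Agar well diffusion on nutrient agar plates seeded with the bacterium, using 1 cm wells. Plates were held at 4°C for 1 h for diffusion, then incubated at 37°C. Inhibition zone diameters were measured at 24 h. Ciprofloxacin was the positive control. Run in triplicate, with the mean zone reported.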

Staphylococcus aureus [5] = assay: Antimicrobial activity against Staphylococcus aureus RCMB 010028 assessed as diameter of zone inhibition at 100 ug/ml after 24 hrs by agar well diffusion assay; assay type: functional; conditions: for zone of inhibition at 100 µg/mL: RCMB 010028, 24 h, read-out: DIZ; summary of the method: as §3
Escherichia coli [6] = assay: Antimicrobial activity against Escherichia coli RCMB 010052 assessed as diameter of zone inhibition at 100 ug/ml after 24 hrs by agar well diffusion assay; assay type: functional; conditions: for zone of inhibition at 100 µg/mL: RCMB 010052, 24 h, read-out: DIZ; summary of the method: as §3
Candida albicans [7] = assay: Antimicrobial activity against Candida albicans RCMB 05036 after 48 hrs by serial dilution method; assay type: functional; conditions: RCMB 05036, 48 h; summary of the method: as §1
Streptococcus pneumoniae [8] = assay: Antimicrobial activity against Streptococcus pneumoniae RCMB 010010 after 24 hrs by serial dilution method; assay type: functional; conditions: RCMB 010010, 24 h
Summary of the method: as §1, with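 “37°C” for “28°C”, “24” for “48”, “Ciprofloxacin” for “Amphotericin B”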

Staphylococcus aureus [9] = assay: Antimicrobial activity against Staphylococcus aureus RCMB 010028 after 24 hrs by serial dilution method; assay type: functional; conditions: RCMB 010028, 24 h
Summary of the method: as §1, with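 “37°C” for “28°C”, “24” for “48”, “Ciprofloxacin” for “Amphotericin B”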

Escherichia coli [10] = assay: Antimicrobial activity against Escherichia coli RCMB 010052 after 24 hrs by serial dilution method; assay type: functional; conditions: RCMB 010052, 24 h
Summary of the method: as §1, with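 “37°C” for “28°C”, “24” for “48”, “Ciprofloxacin” for “Amphotericin B”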

[11] = test system: Mycobacterium tuberculosis; assay: Antimycobacterial activity against Mycobacterium tuberculosis RCMB 010126 clinical isolate after 7 days by MABA; assay type: functional
Summary of the method: (§4)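 Inoculum from fresh LJ culture resuspended in 7H9-S broth with casitone, glycerol and OADC, adjusted to McFarland No. 1 and diluted 1:20. Serial two-fold compound dilutions in 7H9-S; isoniazid reference. Incubated 7 days at 37°C in air, then Alamar blue added and incubated overnight. Percent inhibition = 1 − (test well/growth-control mean) × 100; MIC = lowest concentration preventing blue-to-pink change.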

[12] = test system: Mycobacterium tuberculosis; assay: Antimycobacterial activity against Mycobacterium tuberculosis RCMB 010126 clinical isolate assessed as inhibition zone after 7 days by MABA; assay type: functional; summary of the method: as §4
Pseudomonas aeruginosa [13] = conditions: RCMB 010043, 100 ug/ml
Pseudomonas aeruginosa [14] = conditions: RCMB 010043
WI-38 = assay: Cytotoxicity against human WI38 cells assessed as reduction in cell viability after 24 hrs by crystal violet staining-based colorimetric method; conditions: WI-38, 24 h
Summary of the method: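 WI-38 cells were grown in DMEM with 10% FBS at 37°C and 5% CO2, then seeded at 1×10^4 cells/well. Serial twofold dilutions were added, three wells per concentration. Viability was read by crystal violet stain, solubilised in 30% acetic acid, at 490 nm. Run in triplicate. IC50 was estimated from dose-response plots.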

[15] = Selectivity index, ratio of IC50 for human WI38 cells to MIC for Mycobacterium tuberculosis RCMB 010126 clinical isolate; assay type: toxicity; conditions: read-out: Selectivity Index
Summary of the method: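 WI-38 human lung fibroblasts grown in DMEM with 10% FBS at 37°C and 5% CO2, seeded at 1×10^4 cells/well, and exposed to serial two-fold dilutions in triplicate. Viability read by crystal violet stain at 490 nm. IC50 taken from dose-response plots. Ratio uses this IC50 against the MABA MIC for M. tuberculosis.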

[16] = Mycobacterium tuberculosis, RCMB 010126, 168 h

| SMILES | MIC (Aspergillus fumigatus [1]) | zone of inhibition at 100 µg/mL (Aspergillus fumigatus [2]) | zone of inhibition at 100 µg/mL (Candida albicans [3]) | zone of inhibition at 100 µg/mL (Streptococcus pneumoniae [4]) | zone of inhibition at 100 µg/mL (Staphylococcus aureus [5]) | zone of inhibition at 100 µg/mL (Escherichia coli [6]) | MIC (Candida albicans [7]) | MIC (Streptococcus pneumoniae [8]) | MIC (Staphylococcus aureus [9]) | MIC (Escherichia coli [10]) | inhibition zone (IZ) [12] | DIZ (Pseudomonas aeruginosa [13]) | MIC (Pseudomonas aeruginosa [14]) | MIC [11, 16] | also measured |
| --- | --- | --- | --- | --- | --- | --- | --- | --- | --- | --- | --- | --- | --- | --- | --- |
| COc1ccc(/C=N/NC(=O)c2c[nH]c3cc(Cl)ccc3c2=O)cc1OC | 3.9 µg/mL (≈ 10.1 µM) | 20.3 mm | 16.2 mm | 17.3 mm | 20.6 mm | 20.3 mm | 31.2 µg/mL (≈ 81 µM) | 15.6 µg/mL (≈ 40.5 µM) | 1.95 µg/mL (≈ 5.05 µM) | 3.9 µg/mL (≈ 10.1 µM) | inactive | inactive | inactive |  | MIC [11]: inactive |
| CC1(C)S[C@@H]2[C@H](NC(=O)[C@H](N)c3ccccc3)C(=O)N2[C@H]1C(=O)O [AMPICILLIN] |  |  |  | 23.8 mm | 27.4 mm |  |  | 0.98 µg/mL (≈ 2.8 µM) | 0.98 µg/mL (≈ 2.8 µM) |  |  |  |  |  |  |
| Cc1nc(-c2ccc(Cl)cc2)ccc1C(=O)N/N=C/c1ccc(Cl)cc1Cl | 3.9 µg/mL (≈ 9.31 µM) | 19.3 mm | 17.4 mm | 21.3 mm | 19.3 mm | 21.3 mm | 15.6 µg/mL (≈ 37.3 µM) | 1.95 µg/mL (≈ 4.66 µM) | 3.9 µg/mL (≈ 9.31 µM) | 1.95 µg/mL (≈ 4.66 µM) | 35.38 mm | inactive | inactive | 12.5 µg/mL (≈ 29.8 µM) |  |
| O=C(N/N=C/c1ccc(Cl)cc1)c1c[nH]c2ccc(Cl)cc2c1=O | 31.2 µg/mL (≈ 86.8 µM) | 16.3 mm | 13.6 mm | 17.3 mm | 15.3 mm | 20.6 mm | 62.5 µg/mL (≈ 174 µM) | 15.6 µg/mL (≈ 43.4 µM) | 31.2 µg/mL (≈ 86.8 µM) | 1.95 µg/mL (≈ 5.41 µM) | 17.8 mm | inactive | inactive | 99.8 µg/mL (≈ 277 µM) |  |
| COc1ccc(/C=N/NC(=O)c2ccc(-c3ccc(Cl)cc3)nc2C)cc1OC |  |  |  |  |  |  |  |  |  |  | 61.32 mm | inactive |  | 1.56 µg/mL (≈ 3.81 µM) | diameter of the inhibition zone (DIZ) (Aspergillus fumigatus [2]): inactive; diameter of the inhibition zone (DIZ) (Candida albicans [3]): inactive; diameter of the inhibition zone (DIZ) (Streptococcus pneumoniae [4]): inactive; diameter of the inhibition zone (DIZ) (Staphylococcus aureus [5]): inactive; diameter of the inhibition zone (DIZ) (Escherichia coli [6]): inactive; IC50 (WI-38): 443 µg/mL (≈ 1080 µM); selectivity ratio [15]: 284 |
| O=C(N/N=C/c1ccc(Cl)cc1)c1c[nH]c2cc(Cl)ccc2c1=O | 15.6 µg/mL (≈ 43.4 µM) | 17.3 mm | 15.2 mm | 17.1 mm | 16.2 mm | 18.3 mm | 31.2 µg/mL (≈ 86.8 µM) | 15.6 µg/mL (≈ 43.4 µM) | 31.2 µg/mL (≈ 86.8 µM) | 7.81 µg/mL (≈ 21.7 µM) | 19.35 mm | inactive | inactive | 99.8 µg/mL (≈ 277 µM) |  |
| Cc1ccc(/C=N/NC(=O)c2ccc(-c3cccc(Cl)c3)nc2C)cc1 |  |  |  | 13.6 mm | 12.6 mm |  |  |  |  |  | 61.24 mm | inactive |  | 1.56 µg/mL (≈ 4.29 µM) | diameter of the inhibition zone (DIZ) (Aspergillus fumigatus [2]): inactive; diameter of the inhibition zone (DIZ) (Candida albicans [3]): inactive; diameter of the inhibition zone (DIZ) (Escherichia coli [6]): inactive; IC50 (WI-38): 500 µg/mL (≈ 1370 µM); selectivity ratio [15]: 321 |
